The results in this text go back to ChEMBL document CHEMBL4130550, “Antiproliferative Dimeric Aporphinoid Alkaloids from the Roots of Thalictrum cultratum” (J Nat Prod, 2017).

Assay [1] concerns PC-3. In words: Antiproliferative activity against human PC3 cells by MTT assay. It is filed as functional, cell-based. Put shortly: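 PC-3 (ATCC) in supplemented RPMI-1640 with 10% FBS at 37 °C, 5% CO2. Log-phase cells get graded concentrations in triplicate. MTT (5 mg/mL solution) is added for a further 4 h, then dissolved in DMSO and read at 490 nm. IC50 is from the average of three parallel experiments. Negative reference is 0.1% DMSO.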
(Tetrazolium assays rely on reduction of a dye to a coloured formazan, in cell work by metabolically active cells.)

For assay [2], the system named is HL-60. The assay is described as follows: Antiproliferative activity against human HL60 cells after 72 hrs by tryphan blue staining based hematocytometric method. The assay is classed as functional, cell-based. Particulars: HL-60, 72 h. Put shortly:
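HL-60 (ATCC) in RPMI-1640 with 10% heat-inactivated FBS, 1 mM glutamine and penicillin/streptomycin, 37 °C, 5% CO2. Cells at 4.5 × 10^4 cells/mL are exposed to a concentration gradient (DMSO stock diluted in absolute EtOH) for 72 h. Trypan blue is added and total cells are counted on a hematocytometer. IC50 is the mean of three parallel experiments. Negative reference is 0.1% DMSO.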

The subject of assay [3] is PC-3. In words: Potency index, ratio of camptothecin IC50 to compound IC50 for human PC3 cells. It is filed as functional.
The test system of assay [4] is PC-3. In words: Potency index, ratio of 5-fluorouracil IC50 to compound IC50 for human PC3 cells. It is filed as functional.
In assay [5] the test system is HL-60. In words: Potency index, ratio of 5-fluorouracil IC50 to compound IC50 for human HL60 cells. The assay is classed as functional.

pIC50: −log10 of the molar value.

Broadly, the pIC50 is the negative decadic logarithm of the IC50, by convention in mol/L. High values mean a low IC50, low ones a high IC50. `COc1cc2c(cc1OC)C1=Cc3c(cc(OC)c(OC)c3Oc3cc4c(cc3OC)-c3c(OC)c(OC)c(OC)c5c3[C@H](C4)N(C)CC5)CN1CC2`: the negative-log IC50 (pIC50) in assay [1] was 4.93; in assay [2], 5.75.

With `COc1cc2c(c(O)c1OC)CC[N@@+](C)([O-])[C@H]2Cc1ccc(Oc2c3c(cc(OC)c2OC)-c2c(OC)c(OC)c(OC)c4c2[C@H](C3)N(C)CC4)cc1`, the pIC50 is 4.73 in assay [1] and 5.34 in assay [2].

As to `COc1cc2c(cc1OC)[C@H](Cc1ccc(Oc3c(OC)c(OC)cc4c3cc3c5c(c(OC)c(OC)c(OC)c54)CCN3C)cc1)N(C)CC2`, the pIC50 in assay [1] is 5.59; in assay [2], 5.62.

On to `COc1cc2c(c(Oc3ccc(C[C@H]4c5cc(OC)c(OC)c(OC)c5CCN4C)cc3)c1OC)C[C@H]1c3c(c(OC)c(OC)c(OC)c3-2)CCN1C`, for which the negative-log IC50 (pIC50) in assay [1] was 5.22; in assay [2], 5.94.

`COc1cc2c(cc1OC)[C@H](Cc1ccc(Oc3c4c(cc(OC)c3OC)-c3c(OC)c(OC)c(OC)c5c3[C@H](C4)N(C)CC5)cc1)N(C)CC2` [THALIFABERINE]: the results for the pIC50 in assay [1] and in assay [2] were 5.14 and 5.80, respectively.

In the case of `COc1cc2c(c(O)c1OC)CCN(C)[C@H]2Cc1ccc(Oc2c3c(cc(OC)c2OC)-c2c(OC)c(OC)c(OC)c4c2[C@H](C3)N(C)CC4)cc1`, the “Ratio IC50” value is on record as 3 in assay [3], 9 in assay [4] and 2 in assay [5]. Further, the pIC50 is 5.61 in assay [1] and 6.00 in assay [2].

As to `COc1cc2c(cc1OC)-c1cc3c(Oc4cc5c(cc4OC)-c4c(OC)c(OC)c(OC)c6c4[C@H](C5)N(C)CC6)c(OC)c(OC)cc3c(=O)n1CC2`, the pIC50 is 5.43 in assay [1] and 4.99 in assay [2].

For the molecule `COc1cc2c(c(OC)c1OC)CCN(C)[C@H]2Cc1ccc(Oc2c(OC)c(OC)cc3c2cc2c4c(c(OC)c(OC)c(OC)c43)CCN2C)cc1`, the pIC50 was 5.22 in assay [1] and 5.67 in assay [2].

As for `COc1cc2c(c(O)c1OC)CC[N@+](C)([O-])[C@H]2Cc1ccc(Oc2c3c(cc(OC)c2OC)-c2c(OC)c(OC)c(OC)c4c2[C@H](C3)N(C)CC4)cc1`, the negative logarithm of the IC50 (pIC50) is 4.90 in assay [1] and 5.54 in assay [2].

As for `COc1cc2c(c3c1OCO3)CCN(C)[C@H]2Cc1ccc(Oc2c(OC)c(OC)cc3c2cc2c4c(c(OC)c(OC)c(OC)c43)CCN2C)cc1`, the figures for the negative-log IC50 (pIC50) in assay [1] and in assay [2] were 5.48 and 5.75, respectively.

For the molecule `COc1cc2c(c(Oc3ccc(C[C@H]4c5cc(OC)c(OC)c(OC)c5CC[N@@+]4(C)[O-])cc3)c1OC)C[C@H]1c3c(c(OC)c(OC)c(OC)c3-2)CCN1C`, the results for the pIC50 in assay [1] and in assay [2] were 4.87 and 5.30, respectively.

Consider `COc1cc2c(cc1OC)[C@H](Cc1ccc(Oc3c4c(cc(OC)c3OC)-c3c(OC)c(OC)cc5c3[C@H](C4)N(C)CC5)cc1)N(C)CC2`, for which the pIC50 is 5.57 in assay [1] and 5.84 in assay [2].

For the molecule `COc1cc2c(c(O)c1OC)CCN(C)[C@H]2Cc1ccc(Oc2c3c(cc(OC)c2OC)-c2c(OC)c(OC)cc4c2[C@H](C3)N(C)CC4)cc1`, the pIC50 is 5.23 in assay [1] and 5.68 in assay [2].

For the molecule `COc1cc2c(c(O)c1OC)CCN(C)[C@H]2Cc1ccc(Oc2c(OC)c(OC)cc3c2cc2c4c(c(OC)c(OC)c(OC)c43)CCN2C)cc1`, the figures for the pIC50 in assay [1] and in assay [2] were 5.15 and 5.37, respectively.

In the case of `CC[C@@]1(O)C(=O)OCc2c1cc1n(c2=O)Cc2cc3ccccc3nc2-1` [CAMPTOTHECIN], the negative-log IC50 (pIC50) was 5.16 in assay [1] and 6.04 in assay [2].

In the case of `COc1cc2c(c(Oc3ccc(C[C@H]4c5cc(OC)c(OC)c(OC)c5CC[N@+]4(C)[O-])cc3)c1OC)C[C@H]1c3c(c(OC)c(OC)c(OC)c3-2)CCN1C`, the pIC50 in assay [1] is 5.08; in assay [2] it was 5.38.

`COc1cc2c(cc1OC)[C@H](Cc1ccc(Oc3c(OC)c(OC)cc4c3cc3c5c(cc(OC)c(OC)c54)CCN3C)cc1)N(C)CC2`: the pIC50 in assay [1] is 5.10; in assay [2], 5.39.

As for `O=c1[nH]cc(F)c(=O)[nH]1` [FLUOROURACIL], the pIC50 in assay [1] was 4.66.
